What was measured:
[1] = tested on: HIV-1; settings: MT-2 cell culture
[2] = assay type: physicochemical; settings: reaction at 37°C, gel apparatus up to 55°C
Outline: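 Stability inferred from a single-turnover incorporation time course using HIV-1 RT (250 nM) and D23/D36 primer/template (50 nM). The test triphosphate (150 μM) and a dTTP reference (100 μM) were run in parallel at 37°C and sampled at 0, 30 s, 5, 10, 30 and 60 min. Products were resolved on denaturing acrylamide gel (apparatus up to 55°C), comparing band mobility.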

SMILES	Antiviral activity in cell culture (in words) [1]	Stability (in words) [2]
CC(C)=CCN1Cc2c(OCCOCCOCCOCCOC(=O)CCc3cn([C@H]4C=C[C@@H](CO)O4)c(=O)[nH]c3=O)ccc3[nH]c(=S)n(c23)C[C@@H]1C [Compound 16a]	most inhibitory	
Cc1cc(C#CCOCCOCCOCCOCCOCC#Cc2cn([C@H]3C=C[C@@H](COP(=O)(O)OP(=O)(O)OP(=O)(O)O)O3)c(=O)[nH]c2=O)cc(C)c1Oc1ccnc(Nc2ccc(C#N)cc2)n1 [d4TTP-4PEG-TMC]		increased compound stability
